The text below walks through data of ChEMBL document CHEMBL1144989, “Synthesis and biological evaluation of resveratrol and analogues as apoptosis-inducing agents” (J Med Chem, 2003).

Experiment [1] has as its system HL-60. The experiment is described as follows: In vitro concentration required to induce apoptosis in HL60 cells. It is filed as functional, cell-based, Homo sapiens. In a few lines:
(§1)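 Apoptosis scored morphologically after acridine orange/ethidium bromide labeling. 2 × 10^5 cells were pelleted at 300g, resuspended in dye mix and examined under a fluorescence microscope with a 100× oil objective. Percentages were confirmed by annexin V/PI and by the PI sub-G0-G1 hypodiploid peak after 48 h culture. Compounds were diluted in medium from DMSO or PBS, DMSO ≤0.1%.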

The subject of experiment [2] is HL-60. The experiment is described as follows: In vitro inhibitory concentration against proliferation of HL60 cells. The format is functional, cell-based, Homo sapiens. In a few lines:
(§2)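 Cells were cultured at 37 °C in 5% CO2. 2 × 10^5 cells in 1 mL complete medium were treated with a range of drug concentrations for 48 h. Viable cells were counted on a hemocytometer after trypan blue staining and expressed as percent of control proliferation. Compounds were diluted in medium from DMSO or PBS stocks, final DMSO ≤0.1%, protected from light.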

The subject of experiment [3] is HL-60. Kind of experiment: (§3) In vitro concentration required to induce apoptosis in HL60R cells. The following applies: Homo sapiens. The format is functional, cell-based. In a few lines:
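HL60R cells in 5% CO2 at 37 °C, treated with a range of drug concentrations for 48 h. Cells were labelled with acridine orange/ethidium bromide and scored under fluorescence microscopy (100× oil) as live, apoptotic or necrotic. The AC50 is derived from the percentage of apoptotic cells. Annexin V/PI staining and PI sub-G0-G1 flow cytometry served as confirmation. DMSO ≤0.1%.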

For experiment [4], the system named is HL-60. Kind of experiment: (§4) In vitro inhibitory concentration against proliferation of HL60R cells. The following applies: Homo sapiens. The format is functional, cell-based. In a few lines:
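HL60R cells, 2 × 10^5 per well in 1 mL complete medium at 37 °C with 5% CO2, treated with a range of drug concentrations for 48 h. Compounds were dissolved in DMSO or PBS, with final DMSO ≤0.1%. Viable cells were counted by trypan blue exclusion on a hemocytometer and expressed as percent of control proliferation to derive the IC50.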

The test system of experiment [5] is HL-60. The experiment is described as follows: (§5) In vitro inhibitory concentration against proliferation of HL60R cells along with 5 (uM) verapamil. It is filed as functional, cell-based. The note with it: Homo sapiens. In a few lines:
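HL60R cells, 2 × 10^5 per well in 1 mL complete medium at 37 °C with 5% CO2, given verapamil together with a range of drug concentrations for 48 h. Viable cells were counted by trypan blue exclusion on a hemocytometer and expressed as percent of control proliferation to derive the IC50. Final DMSO ≤0.1%.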

Experiment [6] concerns HL-60. Described as §3. The format is functional, cell-based. The following applies: Homo sapiens. In a few lines:
as §1
The source holds these as a separate data set.

Experiment [7] deals with HL-60. The description is as §4. The following applies: Homo sapiens. It is filed as functional, cell-based. In a few lines:
as §2
This is another data set of the same source.

The subject of experiment [8] is HL-60. Described as §5. The format is functional, cell-based. The following applies: Homo sapiens. In a few lines: as §2
This is another data set of the same source.

Experiment [9] concerns HL-60. Kind of experiment: In vitro concentration required to inhibit cell proliferation in HL60R cells. The note with it: Homo sapiens.

Molecule `COc1ccc(/C=C/c2cc(O)cc(O)c2)cc1O` returned an AC50 in the experiment with HL-60 [1] (Homo sapiens, HL-60) above 200 µM. In the experiment on HL-60 [2] (Homo sapiens, HL-60), it took 48 µM to reach half-maximal inhibition (IC50).
For the molecule `COc1cc(/C=C\c2ccc(OC)c(O)c2)cc(OC)c1`, the concentration at half-maximal activity (AC50) turned out to be 0.03 µM in the experiment on HL-60 [3] and 0.04 µM in the experiment on HL-60 [1] (Homo sapiens, HL-60). The IC50 in the experiment on HL-60 [4] is 0.025 µM; with HL-60 [5], 0.02 µM.
`COc1cc(/C=C/c2ccc(OC)c(N)c2)cc(OC)c1` returned an AC50 in the experiment with HL-60 [1] (Homo sapiens, HL-60) of 8 µM. The molecule also displayed a concentration for half-maximal inhibition (IC50) with HL-60 [2] (Homo sapiens, HL-60) of 4 µM.
In the case of `COc1cc(/C=C/c2ccc(O[Si](C)(C)C(C)(C)C)cc2)cc(OC)c1`, the half-maximal activity concentration (AC50) in the experiment on HL-60 [1] (Homo sapiens, HL-60) is above 200 µM. This molecule showed an IC50 with HL-60 [2] (Homo sapiens, HL-60) of 48 µM.
In the experiment with HL-60 [1] (Homo sapiens, HL-60), `COc1cc(/C=C\c2ccc(O)c(O)c2)cc(OC)c1` displayed an AC50 of 0.1 µM. This molecule had an IC50 in the experiment with HL-60 [2] (Homo sapiens, HL-60) of 0.05 µM.
`COc1cc(/C=C\c2ccc(O)c(OC)c2)cc(OC)c1` displayed a half-maximal activity concentration (AC50) in the experiment on HL-60 [1] (Homo sapiens, HL-60) of 38 µM. It took 20 µM to reach half-maximal inhibition in the experiment on HL-60 [2] (Homo sapiens, HL-60) (IC50).
In the experiment with HL-60 [1] (Homo sapiens, HL-60), `COc1cc(/C=C/c2ccc(O)c(OC)c2)cc(OC)c1` yielded an AC50 of 40 µM. In addition, the IC50 in the experiment with HL-60 [2] (Homo sapiens, HL-60) was found to be 25 µM.
For the molecule `COc1cc(/C=C\c2ccc(OC)c(N)c2)cc(OC)c1`, the half-maximal activity concentration (AC50) in the experiment with HL-60 [6] came out at 0.05 µM; with HL-60 [1] (Homo sapiens, HL-60), 0.04 µM. Further, the half-inhibitory concentration (IC50) with HL-60 [7] was 0.035 µM; in the experiment with HL-60 [8], 0.032 µM.
Regarding `COc1cc(/C=C\c2ccc(O[Si](C)(C)C(C)(C)C)cc2)cc(OC)c1`, the AC50 in the experiment on HL-60 [1] (Homo sapiens, HL-60) is above 200 µM. Besides, the IC50 in the experiment on HL-60 [2] (Homo sapiens, HL-60) turned out to be 50 µM.
`COc1ccc(/C=C/c2cc(O)cc(O)c2)cc1N` showed an AC50 in the experiment on HL-60 [1] (Homo sapiens, HL-60) above 200 µM. Half-maximal inhibition in the experiment on HL-60 [2] (Homo sapiens, HL-60) (IC50) required 80 µM.
For `COc1ccc(/C=C\c2cc(O)cc(O)c2)cc1N`, in that order: 68 µM and 40 µM.
On to `COc1cc(/C=C/c2ccc(O)c(O)c2)cc(OC)c1`, for which the AC50 with HL-60 [1] (Homo sapiens, HL-60) is 1 µM. The molecule further displayed an IC50 with HL-60 [2] (Homo sapiens, HL-60) of 0.8 µM.
In turn, `COc1ccc(/C=C\c2cc(O)cc(O)c2)cc1O` displayed an AC50 with HL-60 [1] (Homo sapiens, HL-60) of 70 µM. In the experiment with HL-60 [2] (Homo sapiens, HL-60), this molecule registered an IC50 of 40 µM.
Regarding `COc1cc(/C=C/c2ccc(OC)c(O)c2)cc(OC)c1`, in the experiment with HL-60 [1] (Homo sapiens, HL-60), half-maximal activity (AC50) was put at 0.9 µM. This molecule also yielded an IC50 in the experiment with HL-60 [2] (Homo sapiens, HL-60) of 0.7 µM.
In turn, `COc1cc(/C=C\c2ccc(O)cc2)cc(OC)c1` returned an AC50 in the experiment on HL-60 [1] (Homo sapiens, HL-60) of 5 µM. Besides, inhibition with HL-60 [2] (Homo sapiens, HL-60) was half-maximal at 2 µM (IC50).
In the experiment with HL-60 [1] (Homo sapiens, HL-60), `Oc1ccc(/C=C\c2cc(O)cc(O)c2)cc1` [CIS-RESVERATROL] gave an AC50 above 200 µM. In addition, the midpoint of inhibition in the experiment on HL-60 [2] (Homo sapiens, HL-60), the IC50, lay at 42 µM.
For `Nc1ccn([C@@H]2O[C@H](CO)[C@@H](O)[C@@H]2O)c(=O)n1` [CYTARABINE], the AC50 in the experiment on HL-60 [6] came out at 8 µM; with HL-60 [1] (Homo sapiens, HL-60), 0.15 µM. Also, the IC50 in the experiment with HL-60 [2] (Homo sapiens, HL-60) was found to be 0.08 µM; in the experiment with HL-60 [9], 0.35 µM.
As for `COc1cccc2c1C(=O)c1c(O)c3c(c(O)c1C2=O)C[C@@](O)(C(C)=O)C[C@@H]3O[C@H]1C[C@H](N)[C@H](O)[C@H](C)O1` [DAUNORUBICIN], the AC50 with HL-60 [6] is 10 µM; in the experiment on HL-60 [1] (Homo sapiens, HL-60) it was 0.04 µM. The IC50 in the experiment with HL-60 [2] (Homo sapiens, HL-60) stood at 0.005 µM; in the experiment with HL-60 [7], 1.5 µM; with HL-60 [8], 0.04 µM.
Consider `COc1cc([C@@H]2c3cc4c(cc3[C@@H](O[C@@H]3O[C@@H]5CO[C@@H](C)O[C@H]5[C@H](O)[C@H]3O)[C@H]3COC(=O)[C@H]23)OCO4)cc(OC)c1O` [ETOPOSIDE], for which the AC50 stood at 15 µM with HL-60 [6] and 0.45 µM in the experiment on HL-60 [1] (Homo sapiens, HL-60). Also, the IC50 with HL-60 [2] (Homo sapiens, HL-60) was found to be 0.123 µM; in the experiment on HL-60 [7] it was 6.5 µM; in the experiment on HL-60 [8], 0.5 µM.
In the experiment on HL-60 [1] (Homo sapiens, HL-60), `O=c1[nH]cc(F)c(=O)[nH]1` [FLUOROURACIL] gave an AC50 of 6.5 µM. The molecule further gave an IC50 in the experiment on HL-60 [2] (Homo sapiens, HL-60) of 1.5 µM.
`COc1cc(/C=C/c2ccc(O)cc2)cc(OC)c1` [PTEROSTILBENE] gave an AC50 in the experiment on HL-60 [1] (Homo sapiens, HL-60) of 70 µM. The IC50 with HL-60 [2] (Homo sapiens, HL-60) was 35 µM.
The matching figures for `Oc1ccc(/C=C/c2cc(O)cc(O)c2)cc1` [RESVERATROL]: 50 µM and 5 µM.
Molecule CISPLATIN gave an AC50 with HL-60 [1] (hl-60) of 1.2 µM. The same molecule had an IC50 with HL-60 [2] (hl-60) of 0.6 µM.
